Data reported in ChEMBL document CHEMBL3994616, “Rational design, synthesis, and evaluation of novel 2,4-Chloro- and Hydroxy-Substituted diphenyl Benzofuro[3,2-b]Pyridines: Non-intercalative catalytic topoisomerase I and II dual inhibitor” (Eur J Med Chem, 2017).
Structures can show the parent of a compound that is named as a salt. Calls of active or inactive are those of the source. No cut-off for these calls is given here.

How the values were obtained:
[1] = target: DNA topoisomerase 2-alpha (Homo sapiens) (UniProt P11388); settings: 250 uM
[2] = target: DNA topoisomerase 2-alpha (Homo sapiens) (UniProt P11388); assay: Inhibition of human recombinant topoisomerase-2alpha-mediated relaxation of supercoiled pBR322 DNA at 100 uM after 30 mins by ethidium bromide staining based agarose gel electrophoresis method relative to control
HCT-15 [3] = assay: Antiproliferative activity against human HCT15 cells after 72 hrs by CCK8 assay; type: functional, cell-based; settings: HCT-15, 72 h
Procedure, shortened: (§1)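 Cells seeded at 2-4 x 10⁴ per well, cultured overnight in medium with 10% FBS at 37 °C, 5% CO₂, then serum-starved 4 h. Graded compound concentrations added for 72 h, CCK-8 added for a further 4 h, absorbance read at 450 nm. IC50 from a four-parameter logistic fit. Results come from three experiments, each in triplicate.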

T47D = assay: Antiproliferative activity against human T47D cells after 72 hrs by CCK8 assay; type: functional, cell-based
Procedure, shortened: as §1

HeLa = assay: Antiproliferative activity against human HeLa cells after 72 hrs by CCK8 assay; type: functional, cell-based
HCT-15 [4] = assay: Induction of DNA damage in human HCT15 cells assessed as comet tail formation at 30 uM after 24 hrs using SYBRGreen stain by electrophoresis based fluorescence microscopic method (reference value: 3 +/- 1.1%); type: functional
HCT-15 [5] = assay: Induction of DNA damage in human HCT15 cells assessed as increase in gammaH2AX level at 30 uM after 24 hrs by Western blot method; type: functional, cell-based
Procedure, shortened: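 HCT15 cells exposed to 30 µM for 24 h, then lysed. 60 µg protein per sample run on 12% SDS-PAGE, and γ-H2AX detected by western blot.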

[6] = target: DNA topoisomerase 2-alpha (Homo sapiens) (UniProt P11388); assay: Poison activity at human recombinant topoisomerase 2 in human HCT15 cells assessed as […] at 50 uM after 2 hrs by Western blot method; type: cell-based
HCT-15 [7] = assay: Induction of DNA damage in human HCT15 cells assessed as comet tail formation at 10 uM after 24 hrs using SYBRGreen stain by electrophoresis based fluorescence microscopic method (reference value: 3 +/- 1.1%); type: functional
[8] = target: T1, Topoisomerase I/II (Homo sapiens) (UniProt P11387+P11388); assay: Inhibition of topoisomerase-1/topoisomerase-2 in human HCT15 cell nuclear extract at 25 uM preincubated for 24 hrs followed by supercoiled pBR322 DNA addition measured after 20 mins by ethidium bromide staining based agarose gel electrophoresis method relative to control; type: protein assay
Procedure, shortened: (§2)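 HCT15 cells treated 24 h at 25, 50 or 100 µM, then nuclear fractions prepared. Nuclear extract incubated with 100 ng pBR322 at 37 °C to read relaxation by endogenous topo I/II. Products run on 1.0% agarose at 50 V for 50 min in TAE, EtBr-stained, UV-visualized. Inhibition percent averaged over three experiments.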

[9] = target: T1, Topoisomerase I/II (Homo sapiens); assay: Inhibition of topoisomerase-1/topoisomerase-2 in human HCT15 cell nuclear extract at 50 uM preincubated for 24 hrs followed by supercoiled pBR322 DNA addition measured after 20 mins by ethidium bromide staining based agarose gel electrophoresis method relative to control; type: protein assay
Procedure, shortened: as §2

[10] = target: DNA topoisomerase 2-alpha (Homo sapiens) (UniProt P11388); assay: Poison activity at human recombinant topoisomerase 2 alpha assessed as stabilization of enzyme-DNA cleavable complex by measuring formation of linear DNA at 100 to 500 uM using supercoiled pBR322 DNA after 30 mins by ethidium bromide staining based agarose gel electrophoresis method
Procedure, shortened: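 250 ng supercoiled pBR322 preincubated with 3 units human topo II for 10 min in topo II relaxation buffer. Compound then added at 100 or 500 µM and incubated 30 min more at 37 °C. SDS stop, proteinase K 0.25 mg/mL at 45 °C for 30 min. Run on 1% agarose with EtBr at 30 V for 6 h, linear DNA band scored.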

[11] = target: DNA topoisomerase 2-alpha (Homo sapiens) (UniProt P11388); assay: Inhibition of human topoisomerase-2 alpha-mediated kinetoplast DNA decatenation after 30 mins by ethidium bromide staining based agarose gel electrophoresis
Procedure, shortened: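 75 ng kDNA in 50 mM Tris-HCl pH 8.0, 120 mM KCl, 10 mM MgCl₂, 0.5 mM DTT, 0.5 mM ATP, 30 µg/mL BSA. Compound added at 250 or 500 µM final, reaction started with 3 units topo II, 10 µL, 30 min at 37 °C. Stopped with SDS/ficoll/dye, proteinase K 0.25 mg/mL for 30 min. Run on 1.2% agarose containing EtBr.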

Bos taurus [12] = species: Bos taurus; assay: Induction of calf thymus DNA intercalation assessed as inhibition of ethidium bromide binding to DNA up to 40 uM after 30 mins by fluorescence assay
Procedure, shortened: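 Calf thymus DNA ([…]) premixed with EtBr ([…]) in 10 mM Tris, pH 7.2, for 30 min at room temperature. Compound added at increasing concentrations […], with 1% DMSO final in all wells including control. Incubated 30 min more with shaking. Fluorescence excited at 471 nm, emission collected 500-700 nm.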

[13] = target: T1, Topoisomerase I/II (Homo sapiens); assay: Inhibition of topoisomerase-1/topoisomerase-2 in human HCT15 cell nuclear extract at 100 uM preincubated for 24 hrs followed by supercoiled pBR322 DNA addition measured after 20 mins by ethidium bromide staining based agarose gel electrophoresis method relative to control; type: protein assay
Procedure, shortened: as §2

[14] = target: T1, Topoisomerase I/II (Homo sapiens); assay: Inhibition of topoisomerase-1/topoisomerase-2 in human HCT15 cell nuclear extract preincubated for 24 hrs followed by supercoiled pBR322 DNA addition measured after 20 mins by ethidium bromide staining based agarose gel electrophoresis method; type: protein assay
Procedure, shortened: as §2

HCT-15 [15] = assay: Induction of apoptosis in human HCT15 cells assessed as increase in cleaved PARP level after 24 hrs by Western blot method; type: functional, cell-based
Procedure, shortened: (§3)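 HCT15 cells grown to 80% confluency, then treated 24 h at […]. Lysis buffer: Tris/NaCl/1% Triton X-100 with protease inhibitors. 60 µg protein run on 12% SDS-PAGE and transferred to PVDF. Blocked in 5% milk/TBST, primary antibodies 1:1000 for 2-3 h, HRP anti-rabbit 1:2000 for 2 h, ECL detection.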

HCT-15 [16] = assay: Induction of apoptosis in human HCT15 cells assessed as increase in Bax level after 24 hrs by Western blot method; type: functional, cell-based
Procedure, shortened: as §3

HCT-15 [17] = assay: Induction of apoptosis in human HCT15 cells assessed as decrease in Bcl2 level after 24 hrs by Western blot method; type: functional, cell-based
Procedure, shortened: as §3

HCT-15 [18] = assay: Potency index, ratio of camptothecin IC50 to compound IC50 for human HCT15 cells; type: functional
HCT-15 [19] = assay: Potency index, ratio of etoposide IC50 to compound IC50 for human HCT15 cells; type: functional
HCT-15 [20] = assay: Potency index, ratio of adriamycin IC50 to compound IC50 for human HCT15 cells; type: functional
Bos taurus [21] = species: Bos taurus; assay: Induction of calf thymus DNA intercalation assessed as inhibition of ethidium bromide binding to DNA after 30 mins by fluorescence assay
Procedure, shortened: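 Calf thymus DNA ([…]) premixed with EtBr ([…]) in 10 mM Tris buffer pH 7.2, 30 min at room temperature with shaking. Compound then added at increasing concentrations […], final DMSO 1% (vehicle for untreated control), further 30 min at room temperature. EtBr fluorescence read at 471 nm excitation, emission spectrum collected 500–700 nm.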

DNA topoisomerase 2-alpha (Homo sapiens), sequence (P11388 whole entry): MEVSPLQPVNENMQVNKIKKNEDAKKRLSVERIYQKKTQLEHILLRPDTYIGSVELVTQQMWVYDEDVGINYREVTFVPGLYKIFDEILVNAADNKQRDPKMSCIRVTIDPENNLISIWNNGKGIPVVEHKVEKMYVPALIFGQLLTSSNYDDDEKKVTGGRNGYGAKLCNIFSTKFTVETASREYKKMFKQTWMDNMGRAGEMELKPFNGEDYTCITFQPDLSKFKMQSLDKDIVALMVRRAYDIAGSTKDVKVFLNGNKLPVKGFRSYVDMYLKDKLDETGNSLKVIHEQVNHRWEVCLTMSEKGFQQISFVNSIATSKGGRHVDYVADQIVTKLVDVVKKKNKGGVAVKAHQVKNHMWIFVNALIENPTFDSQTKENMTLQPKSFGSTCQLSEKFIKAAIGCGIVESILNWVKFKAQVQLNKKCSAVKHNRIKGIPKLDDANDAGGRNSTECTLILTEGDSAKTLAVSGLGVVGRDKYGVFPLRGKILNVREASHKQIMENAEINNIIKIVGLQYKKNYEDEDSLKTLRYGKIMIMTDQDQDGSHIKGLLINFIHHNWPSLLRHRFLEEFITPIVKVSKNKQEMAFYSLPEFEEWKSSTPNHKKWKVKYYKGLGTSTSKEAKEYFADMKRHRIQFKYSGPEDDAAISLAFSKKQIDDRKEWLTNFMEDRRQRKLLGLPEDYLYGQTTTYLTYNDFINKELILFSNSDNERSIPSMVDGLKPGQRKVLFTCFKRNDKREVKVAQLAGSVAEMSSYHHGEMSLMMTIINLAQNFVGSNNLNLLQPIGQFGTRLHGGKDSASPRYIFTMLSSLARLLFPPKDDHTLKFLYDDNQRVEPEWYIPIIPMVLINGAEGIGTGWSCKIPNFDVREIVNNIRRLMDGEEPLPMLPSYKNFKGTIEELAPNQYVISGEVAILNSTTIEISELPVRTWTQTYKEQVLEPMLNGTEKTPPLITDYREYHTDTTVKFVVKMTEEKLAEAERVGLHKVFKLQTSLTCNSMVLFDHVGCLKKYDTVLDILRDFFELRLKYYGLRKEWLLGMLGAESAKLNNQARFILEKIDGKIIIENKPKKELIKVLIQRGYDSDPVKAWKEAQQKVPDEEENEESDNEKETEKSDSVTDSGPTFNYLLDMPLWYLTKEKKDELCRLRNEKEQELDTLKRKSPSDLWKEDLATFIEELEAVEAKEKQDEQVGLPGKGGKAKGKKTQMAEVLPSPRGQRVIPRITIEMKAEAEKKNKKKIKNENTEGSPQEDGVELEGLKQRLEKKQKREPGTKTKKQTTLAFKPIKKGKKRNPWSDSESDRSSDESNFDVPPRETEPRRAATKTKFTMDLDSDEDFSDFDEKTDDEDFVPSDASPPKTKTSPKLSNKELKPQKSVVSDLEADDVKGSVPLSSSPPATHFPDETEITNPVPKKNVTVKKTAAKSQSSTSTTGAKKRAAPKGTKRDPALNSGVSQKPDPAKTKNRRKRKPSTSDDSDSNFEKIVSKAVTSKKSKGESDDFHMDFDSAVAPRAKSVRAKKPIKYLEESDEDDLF
T1 sequence (P11387 whole entry, looked up): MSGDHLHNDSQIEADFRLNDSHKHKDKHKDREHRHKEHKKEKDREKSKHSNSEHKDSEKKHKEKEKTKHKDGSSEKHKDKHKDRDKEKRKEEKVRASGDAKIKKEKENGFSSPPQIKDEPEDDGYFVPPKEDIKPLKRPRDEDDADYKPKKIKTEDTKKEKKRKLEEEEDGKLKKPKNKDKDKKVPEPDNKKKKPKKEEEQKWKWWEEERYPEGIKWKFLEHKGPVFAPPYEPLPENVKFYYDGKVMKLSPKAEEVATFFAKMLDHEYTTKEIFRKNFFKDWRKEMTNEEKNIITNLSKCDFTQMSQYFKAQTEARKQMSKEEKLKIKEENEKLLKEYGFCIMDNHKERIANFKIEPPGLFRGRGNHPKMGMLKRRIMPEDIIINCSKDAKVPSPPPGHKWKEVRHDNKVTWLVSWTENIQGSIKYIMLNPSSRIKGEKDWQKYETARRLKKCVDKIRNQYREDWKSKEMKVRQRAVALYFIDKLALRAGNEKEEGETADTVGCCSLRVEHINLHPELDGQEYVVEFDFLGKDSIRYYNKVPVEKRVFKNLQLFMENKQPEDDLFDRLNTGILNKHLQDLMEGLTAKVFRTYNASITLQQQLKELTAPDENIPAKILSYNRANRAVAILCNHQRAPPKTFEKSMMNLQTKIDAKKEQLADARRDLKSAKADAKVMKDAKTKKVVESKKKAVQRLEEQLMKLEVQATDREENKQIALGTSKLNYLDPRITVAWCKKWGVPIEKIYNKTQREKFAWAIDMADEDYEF
T1 sequence (P11388 whole entry, looked up): as the sequence (P11388 whole entry) above

| SMILES | inhibition [2] | IC50 (HCT-15 [3]) | IC50 (T47D) | IC50 (HeLa) | other results |
| --- | --- | --- | --- | --- | --- |
| Cc1c2ccncc2c(C)c2c1[nH]c1ccccc12 | – | – | – | – | inhibition [1]: Active |
| Oc1ccccc1-c1cc(-c2ccccc2Cl)c2oc3ccccc3c2n1 | 58.2% | 0.3 µM | 3 µM | 10.9 µM | – |
| Oc1ccccc1-c1cc(-c2ccc(Cl)cc2)c2oc3ccccc3c2n1 | 55.8% | > 50 µM | > 50 µM | > 50 µM | – |
| Oc1ccccc1-c1cc(-c2ccccc2Cl)nc2c1oc1ccccc12 | 85.6% | 0.4 µM | 3.9 µM | 2.8 µM | – |
| C[C@@H](CN1CC(=O)NC(=O)C1)N1CC(=O)NC(=O)C1 [DEXRAZOXANE] | – | – | – | – | Activity (HCT-15 [4]): 5.5%; Activity (HCT-15 [5]): inactive |
| Oc1ccc(-c2cc(-c3ccccc3Cl)nc3c2oc2ccccc23)cc1 | 92.8% | 0.4 µM | 6.1 µM | 3.9 µM | – |
| COc1cc([C@@H]2c3cc4c(cc3[C@@H](O[C@@H]3O[C@@H]5CO[C@@H](C)O[C@H]5[C@H](O)[C@H]3O)[C@H]3COC(=O)[C@H]23)OCO4)cc(OC)c1O [ETOPOSIDE] | – | 5.4 µM | 7 µM | 9.1 µM | Activity [6]: Active; Activity (HCT-15 [4]): 65.5%; Activity (HCT-15 [7]): 46.3%; Activity (HCT-15 [5]): Active; inhibition [8]: 36.1%; inhibition [9]: 60.9%; inhibition [1]: Active |
| Oc1ccc(-c2cc(-c3ccccc3Cl)c3oc4ccccc4c3n2)cc1 | 52.7% | 46.2 µM | 0.8 µM | 15.9 µM | – |
| Oc1ccc(-c2cc(-c3ccc(Cl)cc3)nc3c2oc2ccccc23)cc1 | 100% | 0.2 µM | 5.9 µM | 4.3 µM | Activity [10]: inactive; inhibition [11]: Dose-dependent effect; Activity [6]: inactive; Activity (HCT-15 [4]): 6.3%; Activity (HCT-15 [5]): inactive; inhibition (Bos taurus [12]): inactive; inhibition [8]: 38.2%; inhibition [9]: 45.5%; inhibition [13]: 58.4%; inhibition [14]: Dose-dependent effect; Activity (HCT-15 [15]): Dose-dependent effect; Activity (HCT-15 [16]): Dose-dependent effect; Activity (HCT-15 [17]): Dose-dependent effect |
| Oc1ccccc1-c1cc(-c2cccc(Cl)c2)c2oc3ccccc3c2n1 | 4.7% | > 50 µM | > 50 µM | > 50 µM | – |
| CC[C@@]1(O)C(=O)OCc2c1cc1n(c2=O)Cc2cc3ccccc3nc2-1 [CAMPTOTHECIN] | – | 0.6 µM | 2.1 µM | 0.09 µM | inhibition [8]: 74.6%; inhibition [9]: 80.5% |
| COc1cccc2c1C(=O)c1c(O)c3c(c(O)c1C2=O)C[C@@](O)(C(=O)CO)C[C@@H]3O[C@H]1C[C@H](N)[C@H](O)[C@H](C)O1 [DOXORUBICIN HYDROCHLORIDE] | – | 1 µM | 0.3 µM | – | – |
| Oc1ccccc1-c1cc(-c2ccc(Cl)cc2)nc2c1oc1ccccc12 | 86.7% | > 50 µM | > 50 µM | 9.5 µM | – |
| Oc1cccc(-c2cc(-c3ccccc3Cl)nc3c2oc2ccccc23)c1 | 82.9% | 1.6 µM | 1.5 µM | 4.4 µM | – |
| Oc1ccc(-c2cc(-c3ccc(Cl)cc3)c3oc4ccccc4c3n2)cc1 | 65.6% | 21.3 µM | 11.6 µM | 11.8 µM | – |
| Oc1cccc(-c2cc(-c3ccccc3Cl)c3oc4ccccc4c3n2)c1 | 60.2% | 1.4 µM | 0.1 µM | 4.3 µM | – |
| Oc1ccc(-c2cc(-c3cccc(Cl)c3)nc3c2oc2ccccc23)cc1 | 95.4% | 0.2 µM | 1.9 µM | 0.9 µM | – |
| Oc1cccc(-c2cc(-c3ccc(Cl)cc3)nc3c2oc2ccccc23)c1 | 87.9% | 0.2 µM | 2.1 µM | 5.7 µM | – |
| Oc1cccc(-c2cc(-c3ccc(Cl)cc3)c3oc4ccccc4c3n2)c1 | inactive | > 50 µM | 2 µM | 11.1 µM | – |
| Oc1ccccc1-c1cc(-c2cccc(Cl)c2)nc2c1oc1ccccc12 | 84% | 0.01 µM | 0.4 µM | 5.2 µM | Ratio IC50 (HCT-15 [18]): 60; Ratio IC50 (HCT-15 [19]): 540; Ratio IC50 (HCT-15 [20]): 100 |
| COc1cc(NS(C)(=O)=O)ccc1Nc1c2ccccc2nc2ccccc12 | – | – | – | – | inhibition (Bos taurus [21]): Dose-dependent effect |
| Oc1ccc(-c2cc(-c3cccc(Cl)c3)c3oc4ccccc4c3n2)cc1 | 4.9% | 5.9 µM | > 50 µM | > 50 µM | – |
| Oc1cccc(-c2cc(-c3cccc(Cl)c3)c3oc4ccccc4c3n2)c1 | 35% | 5.9 µM | 1.2 µM | 6.4 µM | – |
| Oc1cccc(-c2cc(-c3cccc(Cl)c3)nc3c2oc2ccccc23)c1 | 85.4% | 0.4 µM | 1.4 µM | 4.3 µM | – |
